Only some compounds are listed: those with a hit (about 2.4% of all), similar ones and a draw of the others.
INS-1E GSIS act: GLuc luminescence reporter in INS-1E cells, primary screen for activators of glucose-dependent secretion of insulin. AID 743287, 2014. 0.61% of 370,000 active. activation, % at 16.6 µM. INS-1E GLuc reporter insulin secretion, 2-3 h;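 active means lowest replicate activation of at least 40%, so every replicate reaches that level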;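 further: 0% = median of neutral control wells and 100% = median of IBMX positive control wells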
Cneo AK release: Cryptococcus neoformans cell lysis inducers, primary screen, AK release luminescence, single concentration. lysis activity, % at 15 µM. C. neoformans lysis, adenylate kinase release luminescence, 4 h; normalised: neutral wells 0, clomiphene wells 100. 0.2% of 360,000 active. AID 651654, 2012;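 active means mean lysis activity across replicates of at least 80%, whatever share of replicates individually reach that level; inactive means mean lysis activity below 80%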
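Signal: Adenylate kinase release luminescence | Assay system: Log-phase Cryptococcus neoformans yeast cells | Input: Cells at 5 × 10^6 per mL | Buffer or medium: Fresh YPD growth medium | Compound: Single dose | Schedule: Static 4 h at 37 °C with compound, 1 h detection | Controls: Clomiphene | Read-out: Luminescence rise reflecting yeast cell lysis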
miR122 inh: miR-122 Renilla sensor signal increase in Huh7, primary screen, miR-122 inhibitor project, cell-based, single point, plate reader | Huh7 miR-122 Renilla luciferase sensor, 48 h; neutral wells = 0, positive control = 100 | activation (reporter increase), % at 12.5 µM | 0.3% of 340,000 active;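 active means mean replicate activation score at least 90 and every replicate individually at or above 90; inconclusive means only one of the two criteria met; inactive means neither criterion met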;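 further: higher luciferase means less miR-122 activity so hits act as miR-122 inhibitors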
Rtt109 Vps75: inhibitors of C. albicans Rtt109/Vps75 HAT, primary screen, biochemical, ThioGlo CoA-SH fluorescence, plate reader; Histone acetyltransferase RTT109 (Candida albicans (strain SC5314 / ATCC MYA-2876)), …; purified Rtt109/Vps75, 4 h; inhibition, % at 34.9 µM; 0.16% of 330,000 active; AID 540336, 2011;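 active means inhibition of at least 50% in every replicate; inconclusive means best replicate reaches 50% inhibition but some replicates fall short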
Target sequence (Q5AAJ8 whole entry, looked up): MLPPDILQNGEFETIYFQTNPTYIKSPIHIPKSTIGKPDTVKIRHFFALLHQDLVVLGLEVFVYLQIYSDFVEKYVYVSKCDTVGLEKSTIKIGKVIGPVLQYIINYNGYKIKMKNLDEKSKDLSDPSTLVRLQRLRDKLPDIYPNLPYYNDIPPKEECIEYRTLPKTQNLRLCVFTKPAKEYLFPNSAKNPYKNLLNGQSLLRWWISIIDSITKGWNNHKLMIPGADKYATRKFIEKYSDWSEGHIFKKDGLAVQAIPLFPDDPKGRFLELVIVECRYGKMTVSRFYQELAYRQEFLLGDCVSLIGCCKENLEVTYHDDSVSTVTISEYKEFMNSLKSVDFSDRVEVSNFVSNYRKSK
dFosB act-1: activators of delta FosB homodimer, primary screen, biochemical, fluorescence polarization, TAMRA-CDK5 oligo, single point | Protein FosB (Mus musculus), P13346 | purified delta FosB; percent of positive-control signal above neutral wells | activation, % at 25 µM | 0.99% of 340,000 active | AID 493131, 2011;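 active means mean activation above about 17%, with every replicate also reaching it, limit read from the data, passing the limit was not always enough; inconclusive means only one of the two conditions met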
Target sequence (P13346 whole entry, looked up): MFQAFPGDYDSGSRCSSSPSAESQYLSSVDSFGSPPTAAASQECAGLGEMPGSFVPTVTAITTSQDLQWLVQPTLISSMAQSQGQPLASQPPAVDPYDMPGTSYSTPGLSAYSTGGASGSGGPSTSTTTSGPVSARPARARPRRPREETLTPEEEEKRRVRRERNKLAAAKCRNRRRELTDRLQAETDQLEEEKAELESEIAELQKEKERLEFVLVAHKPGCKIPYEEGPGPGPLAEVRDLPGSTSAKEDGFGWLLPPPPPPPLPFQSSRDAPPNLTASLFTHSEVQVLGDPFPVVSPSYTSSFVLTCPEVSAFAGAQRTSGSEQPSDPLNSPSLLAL
HIV Env fusion: inhibitors of HIV-1 Env-driven cell-cell fusion, primary screen, HeLa-JRFL effector, CEM21 target cells, luciferase. inhibition, % at 12.3 µM. 1.1% of 360,000 active. AID 651610, 2012;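 active means mean replicate inhibition score of at least 50 and every replicate individually at or above 50; inconclusive means only one of the two criteria met; inactive means mean below 50 and not all replicates reaching 50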;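 further: 0% = plate neutral controls and 100% = maraviroc near 300 nM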
dFosB act-2: activators of mouse delta FosB DNA binding, confirmation, biochemical, fluorescence polarization, TAMRA-CDK5 oligo, cherry-picked samples | shares compounds with dFosB act-1 | purified delta FosB; normalised: neutral wells 0, positive control 100 | activation, % at 24.9 µM | 2,400 tested, under 10 active | AID 588690, 2011;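 active means highest replicate activation at or above 34% and every replicate reaching that threshold; inconclusive means meets only one of the two criteria; inactive means meets neither criterion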;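 further: higher polarization means more probe DNA bound by delta FosB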
miR-27b qPCR: miR-27b levels after miR-122 inhibitor treatment, dose response, selectivity assay for miR-122 inhibitor project, cell-based, Huh7, RT-qPCR, dry powder. shares compounds with miR122 inh. Huh7 miR-27b levels, qRT-PCR, 48 h. relative miR-27b level (unnormalised ratio), ratio at 35 µM. 35 tested, under 10 active;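 active means compounds lowering miR-27b whose fitted half-maximal dose is at most twice their top tested dose; inconclusive means flat curve with moderate drop, or poor fit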
The depositor's hits bear a star; ? = inconclusive; . = no result given; [ ] = remark or other dose.

SMILES	INS-1E GSIS act	Cneo AK release	miR122 inh	Rtt109 Vps75	dFosB act-1	HIV Env fusion	dFosB act-2	others
COc1ccc2oc(C(=O)Nc3nc4ccc(S(C)(=O)=O)cc4s3)c(C)c2c1	3	1	2	9	61*	-5	7
c1cncc(-c2nnc3sc(C4CCCCC4)nn23)c1	.	0	.	-4	2	.	.
Cc1ccc(-c2csc(NC(=O)C[n+]3cc(-c4ccccc4)n4c3CCC4)n2)cc1	-17	-2	3	.	.	-5	.
COc1cccc(NC(=O)N2C[C@H](O)COC[C@H]3O[C@@H](CC(=O)NCCCN4CCOCC4)CC[C@@H]32)c1	37	-2	3[16.7 µM]	.	.	.	.
CCOc1ccc(NC(=S)N2CCc3cc(OC)c(OC)cc3C2COc2ccc3c(C)cc(=O)oc3c2)cc1 (configuration not stated)	-1	.	.	9	50*	7	3
CCCCNS(=O)(=O)c1ccc2nc(-c3cccnc3)cc(C(=O)NC(C)CC)c2c1 (configuration not stated)	8	-1	?	4	0	-4	.	miR-27b qPCR=0.57
CS(=O)(=O)c1ccc2nc(NC(=O)c3cccc(NS(=O)(=O)c4ccc(F)c(F)c4)c3)sc2c1	-27	.	.	20	29*	.	-8
Cc1cc(C)c(S(=O)(=O)NC2CC3CCC2C3)c(C)c1 (configuration not stated)	6	-1	125*	6	-10	-8	.	miR-27b qPCR=0.47
O=C(N/N=C\c1ccc(CN(Cc2ccc(Cl)cc2)S(=O)(=O)c2ccccc2)o1)C(=O)Nc1ccc(F)cc1	12	0	1	-11	7	.	.
Cc1ccccc1NC(=O)Cc1nnc(NC(=O)Nc2ccccc2F)s1	-11	5	-5	-14	52*	-3	-10
C=C1C(=O)O[C@@H]2[C@H]3O[C@]3(C)CC/C=C(\C)CC[C@@H]12	-13	0	-10	7	0	23	.
O=C(C1CCCC1)N1CC2(C1)[C@H](c1ccccc1)[C@H](CO)N2CC1CC1	-11	.	.	.	.	.	.
COC(=O)C1=C(C)N(Cc2cccc(C(F)(F)F)c2)C(=NCc2ccc3c(c2)OCO3)NC1c1cccc(C(F)(F)F)c1 (configuration not stated)	.	.	.	.	.	19	.
COc1ccc2c3c([nH]c2c1)[C@H](CO)N(C(=O)CN(C)C)CC31CCN(CC2CCCC2)CC1	6	.	.	.	.	.	.
c1ccc(-n2nnnc2Sc2ncnc3sc4c(c23)CCCC4)cc1	2	-1	-11	-9	-19	32	.
Cc1ccc(C)c(NS(=O)(=O)c2cc(C(=O)NCc3ccccn3)ccc2Cl)c1	-1	-1	75	5	-2	-13	.
CN1CCN(C2Cc3ccccc3Sc3ccc(Cl)cc32)CC1 (configuration not stated)	.	1	-5	17	3	11	.
CC1=C(C#N)C(c2ccccc2)C2=C(N1)c1ccccc1C2=O (configuration not stated)	-27	-2	-1	7	-2	39	.
CCOC(=O)Cn1c(S(=O)(=O)Cc2ccc(F)cc2)nc(-c2ccccc2)c1-c1ccccc1	.	0	7	1	0	-4	.
O=C(Nc1ccc(-c2nc3ccc(NC(=O)c4cccs4)cc3[nH]2)cc1)c1cccs1	.	.	.	-9	47*	.	-1
O=S(=O)(Nc1cccc2[nH]ncc12)c1ccc(F)c2ncccc12	.	.	.	.	.	.	.	miR-27b qPCR=0.89
CCS(=O)(=O)N1CCC2(CC1)CN(Cc1ccccc1)[C@@H](CO)c1c2c2ccc(OC)cc2n1C	0	.	.	.	.	5[16.7 µM]	.
COc1ccccc1C(=O)N(CCN(C)C)c1nc2cc(C)cc(C)c2s1	-15	.	.	7	-1	12	.
CC1CCCCN1C(=O)c1cc2nc(-c3ccccc3)cc(-c3ccccc3)n2n1 (configuration not stated)	.	1	121*	-4	-17	15	.	miR-27b qPCR=0.9
COc1cccc(N2CCN(C(=O)c3oc4ccccc4c3NC(=O)CCc3cc(OC)no3)CC2)c1	-54	1	?	-1	-13	-5	.	miR-27b qPCR=0.64
SMILES	INS-1E GSIS act	Cneo AK release	miR122 inh	Rtt109 Vps75	dFosB act-1	HIV Env fusion	dFosB act-2	others
Cc1ccc(NS(=O)(=O)c2cc(C(=O)NCc3ccccn3)ccc2Cl)cc1C	-18	-1	101*	8	-5	.	.	miR-27b qPCR=0.97
COc1cc2nc(N(C)C)nc(N)c2cc1OC	.	1	-5	21	-8	.	.
CC(C)CC#Cc1ccc2c(c1)O[C@@H](CN(C)S(=O)(=O)c1ccc(F)cc1)[C@@H](C)CN([C@@H](C)CO)S2(=O)=O	5	.	17[16.7 µM]	.	.	44[16.7 µM]	.
Cc1nc(NC(=O)/C=C/c2ccccc2)sc1C(=O)Nc1ccccc1Cl	.	-1	-1	-12	39*	-40	3
Cn1nc(C(=O)Nc2cccc(Cl)c2)cc1C(=O)Nc1cccc(Cl)c1	-7	2	-7	6	33*	-23	2
CC(=O)c1cccc(NS(=O)(=O)c2ccc(N/C=C\C(=O)c3ccc(C)cc3)cc2)c1	.	1	39	-4	23*	.	0
O=C(c1cc2ccccc2o1)N1CCN(S(=O)(=O)c2ccc(F)c(F)c2F)CC1	0	0	-11	3	33*	.	-1
O=c1cc(-c2ccc(O)cc2)oc2c(-c3c(O)cc(O)c4c(=O)cc(-c5ccc(O)cc5)oc34)c(O)cc(O)c12	.	1	0	0	-7	.	.
CCOc1cc(C)c(S(=O)(=O)NC2CCCCC2)cc1C	.	2	198*	2	-6	.	.	miR-27b qPCR=0.91
COc1cc2c(cc1OC)C(c1ccc(-c3ccc(Cl)cc3Cl)o1)=NCC2	.	23	-22	8	34*	98*	-30
O=C(CN(C1CC1)S(=O)(=O)c1ccc(S(=O)(=O)NC2CCCCC2)cc1)Nc1ccccc1	.	1	53	-2	7	.	.
CCc1cccc(CC)c1NC(=O)COC(=O)c1cccc(S(=O)(=O)N2CCc3ccccc3C2)c1	.	.	.	-1	-3	23	.
